According to ChEMBL document CHEMBL2150894, “Synthesis and anti-staphylococcal activity of new 4-diazopyrazole derivatives” (2012):
Values after ≈ are worked out from the molar mass of the structure shown. Active and inactive are the calls of the source. The rule behind the calls is not given here.

Legend:
Type in all cases: functional
[1] = test system: Staphylococcus aureus; test: Antibacterial activity against Staphylococcus aureus ATCC 25923 after 24 hrs by broth microdilution method; conditions: ATCC 25923, 24 h
Summary of the method: (§1)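 Broth microdilution in Mueller Hinton broth with twofold serial dilutions spanning 50 to 0.001. Each well received inoculum from a 24 h culture containing about 10⁶ cfu mL⁻¹, then incubated at 37 °C for 24 h. MIC was the lowest concentration whose OD570 matched the broth-only negative control. Veterinary isolates came from milk and food samples (IZS Sicily collection).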

[2] = test system: Staphylococcus aureus; test: Antibacterial activity against Staphylococcus aureus isolate 722 obtained from veterinary sample after 24 hrs by broth microdilution method; conditions: isolate 722, 24 h; summary of the method: as §1
[3] = test system: Staphylococcus aureus; test: Antibacterial activity against Staphylococcus aureus isolate 357 obtained from veterinary sample after 24 hrs by broth microdilution method; conditions: isolate 357, 24 h; summary of the method: as §1
[4] = test system: Staphylococcus aureus; test: Antibacterial activity against Staphylococcus aureus ATCC 6538 after 24 hrs by broth microdilution method; conditions: ATCC 6538, 24 h; summary of the method: as §1
[5] = test system: Staphylococcus aureus; test: Antibacterial activity against Staphylococcus aureus isolate 708 obtained from veterinary sample after 24 hrs by broth microdilution method; conditions: isolate 708, 24 h; summary of the method: as §1
[6] = test system: Staphylococcus aureus; test: Antibacterial activity against Staphylococcus aureus isolate 100 obtained from veterinary sample after 24 hrs by broth microdilution method; conditions: isolate 100, 24 h; summary of the method: as §1
[7] = test system: Staphylococcus aureus; test: Antibacterial activity against Staphylococcus aureus isolate 712 obtained from veterinary sample after 24 hrs by broth microdilution method; conditions: isolate 712, 24 h; summary of the method: as §1
[8] = test system: Staphylococcus aureus; test: Antibacterial activity against Staphylococcus aureus ATCC 29213 after 24 hrs by broth microdilution method; conditions: ATCC 29213, 24 h; summary of the method: as §1
[9] = test system: Staphylococcus aureus; test: Antibacterial activity against Staphylococcus aureus isolate 723 obtained from veterinary sample after 24 hrs by broth microdilution method; conditions: isolate 723, 24 h; summary of the method: as §1
[10] = test system: Staphylococcus aureus; test: Antibacterial activity against Staphylococcus aureus ATCC 29213 assessed as inhibition of biofilm formation at 3.1 ug/mL
[11] = test system: Staphylococcus aureus; test: Antibacterial activity against Staphylococcus aureus isolate 708 obtained from veterinary sample assessed as inhibition of biofilm formation at 3.1 ug/mL
[12] = test system: Staphylococcus aureus; test: Antibacterial activity against Staphylococcus aureus ATCC 25923 assessed as inhibition of biofilm formation at 3.1 ug/mL
[13] = test system: Staphylococcus aureus; test: Antibacterial activity against methicillin-resistant Staphylococcus aureus ATCC 43866 assessed as inhibition of biofilm formation at 25 ug/mL
[14] = test system: Staphylococcus aureus; test: Antibacterial activity against methicillin-resistant Staphylococcus aureus ATCC 43866
[15] = test system: Staphylococcus aureus; test: Antibacterial activity against methicillin-resistant Staphylococcus aureus clinical isolate
[16] = test system: Staphylococcus epidermidis; test: Antibacterial activity against Staphylococcus epidermidis RP62A assessed as inhibition of biofilm formation at 25 ug/mL
[17] = test system: Staphylococcus epidermidis; test: Antibacterial activity against Staphylococcus epidermidis RP62A
[18] = test system: Staphylococcus aureus; test: Antibacterial activity against Staphylococcus aureus ATCC 29213 assessed as inhibition of biofilm formation at 25 ug/mL
[19] = test system: Staphylococcus aureus; test: Antibacterial activity against Staphylococcus aureus ATCC 29213
Summary of the method: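 Broth microdilution: twofold serial dilutions of compound (range 50 to 0.001) in Mueller Hinton broth, each well inoculated with bacterial suspension from a 24 h culture containing ~10⁶ cfu/mL. Incubated 37 °C for 24 h.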

[20] = test system: Staphylococcus epidermidis; test: Antibacterial activity against Staphylococcus epidermidis RP62A assessed as inhibition of biofilm formation
[21] = test system: Staphylococcus aureus; test: Antibacterial activity against Staphylococcus aureus ATCC 29213 by NCCLS method

SMILES	MIC [1] [µg/mL]	MIC [2] [µg/mL]	MIC [3] [µg/mL]	MIC [4] [µg/mL]	MIC [5] [µg/mL]	MIC [6] [µg/mL]	MIC [7] [µg/mL]	MIC [8] [µg/mL]	MIC [9] [µg/mL]	other results
Cc1nn(C)c([N-]C(=O)Nc2ccccc2)c1[N+]#N	12.5 (≈ 48.8 µM)	25 (≈ 97.6 µM)	6.2 (≈ 24.2 µM)	12.5 (≈ 48.8 µM)	25 (≈ 97.6 µM)	12.5 (≈ 48.8 µM)	50 (≈ 195 µM)	12.5 (≈ 48.8 µM)	6.2 (≈ 24.2 µM)	–
COc1ccc(CC(=O)[N-]c2c([N+]#N)c(C)nn2C)cc1	6.2 (≈ 21.7 µM)	6.2 (≈ 21.7 µM)	6.2 (≈ 21.7 µM)	6.2 (≈ 21.7 µM)	6.2 (≈ 21.7 µM)	3.1 (≈ 10.9 µM)	25 (≈ 87.6 µM)	6.2 (≈ 21.7 µM)	6.2 (≈ 21.7 µM)	inhibition at 3.1 µg/mL [10]: 45.7%; inhibition at 3.1 µg/mL [11]: 25%; inhibition at 3.1 µg/mL [12]: 38%
Cc1nn(C)c([N-]C(=O)Nc2ccc(Cl)cc2)c1[N+]#N	6.2 (≈ 21.3 µM)	12.5 (≈ 43 µM)	6.2 (≈ 21.3 µM)	25 (≈ 86 µM)	25 (≈ 86 µM)	6.2 (≈ 21.3 µM)	3.1 (≈ 10.7 µM)	6.2 (≈ 21.3 µM)	12.5 (≈ 43 µM)	–
COc1ccc(NC(=O)[N-]c2c([N+]#N)c(C)nn2C)c([N+](=O)[O-])c1	> 50	> 50	> 50	> 50	> 50	> 50	> 50	> 50	> 50	–
Cc1nn(C)c([N-]C(=O)c2ccc(Cl)cc2)c1[N+]#N	–	–	–	–	–	–	–	–	–	inhibition at 25 µg/mL [13]: 69.7%; MIC [14]: 1.5 µg/mL (≈ 5.44 µM); MIC [15]: 2 µg/mL (≈ 7.25 µM); inhibition at 25 µg/mL [16]: 69.7%; MIC [17]: 1.5 µg/mL (≈ 5.44 µM); inhibition at 25 µg/mL [18]: 69.7%; MIC [19]: 1.5 µg/mL (≈ 5.44 µM)
Cc1nn(C)c([N-]C(=O)Cc2ccccc2)c1[N+]#N	6.2 (≈ 24.3 µM)	6.2 (≈ 24.3 µM)	1.5 (≈ 5.88 µM)	3.1 (≈ 12.1 µM)	6.2 (≈ 24.3 µM)	3.1 (≈ 12.1 µM)	1.5 (≈ 5.88 µM)	3.1 (≈ 12.1 µM)	3.1 (≈ 12.1 µM)	inhibition [10]: inactive; inhibition [11]: inactive; inhibition at 3.1 µg/mL [12]: 45.7%
Cc1nn(C)c([N-]C(=O)Nc2ccc(Cl)c(Cl)c2)c1[N+]#N	6.2 (≈ 19.1 µM)	3.1 (≈ 9.53 µM)	6.2 (≈ 19.1 µM)	6.2 (≈ 19.1 µM)	6.2 (≈ 19.1 µM)	3.1 (≈ 9.53 µM)	25 (≈ 76.9 µM)	6.2 (≈ 19.1 µM)	3.1 (≈ 9.53 µM)	–
Cc1nn(C)c([N-]C(=O)Nc2ccc(OCc3ccccc3)cc2[N+](=O)[O-])c1[N+]#N	> 50	> 50	> 50	> 50	> 50	> 50	> 50	> 50	> 50	–
Cc1nn(C)c([N-]C(=O)c2ccc([N+](=O)[O-])cc2)c1[N+]#N	–	–	–	–	–	–	–	–	–	inhibition at 25 µg/mL [13]: 69.7%; MIC [14]: 1.5 µg/mL (≈ 5.24 µM); MIC [15]: 2 µg/mL (≈ 6.99 µM); inhibition at 25 µg/mL [16]: 69.7%; MIC [17]: 1.5 µg/mL (≈ 5.24 µM); inhibition at 25 µg/mL [18]: 69.7%; MIC [19]: 1.5 µg/mL (≈ 5.24 µM)
Cc1nn(C)c([N-]C(=O)Cc2ccc(Cl)cc2)c1[N+]#N	25 (≈ 86.3 µM)	12.5 (≈ 43.1 µM)	1.5 (≈ 5.18 µM)	6.2 (≈ 21.4 µM)	12.5 (≈ 43.1 µM)	6.2 (≈ 21.4 µM)	50 (≈ 173 µM)	25 (≈ 86.3 µM)	3.1 (≈ 10.7 µM)	–
CCCCOc1ccc(NC(=O)[N-]c2c([N+]#N)c(C)nn2C)c([N+](=O)[O-])c1	> 50	> 50	> 50	> 50	> 50	> 50	> 50	> 50	> 50	–
Cc1nn(C)c([N-]C(=O)c2ccc(Cl)cc2Cl)c1[N+]#N	–	–	–	–	–	–	–	–	–	MIC [14]: 1.5 µg/mL (≈ 4.84 µM); MIC [15]: 2 µg/mL (≈ 6.45 µM); inhibition [20]: Active; MIC [17]: 1.5 µg/mL (≈ 4.84 µM); MIC [19]: 1.5 µg/mL (≈ 4.84 µM)
CO[C@H]1/C=C/O[C@@]2(C)Oc3c(C)c(O)c4c(O)c(c(/C=N/N5CCN(C)CC5)c(O)c4c3C2=O)NC(=O)/C(C)=C\C=C\[C@H](C)[C@H](O)[C@@H](C)[C@@H](O)[C@@H](C)[C@H](OC(C)=O)[C@@H]1C [RIFAMPIN]	0.015 (≈ 0.0182 µM)	0.6 (≈ 0.729 µM)	0.015 (≈ 0.0182 µM)	0.015 (≈ 0.0182 µM)	0.07 (≈ 0.0851 µM)	0.07 (≈ 0.0851 µM)	0.3 (≈ 0.365 µM)	0.015 (≈ 0.0182 µM)	1.25 (≈ 1.52 µM)	MIC [21]: 0.008 µg/mL (≈ 0.00972 µM)
Cc1nn(C)c([N-]C(=O)Nc2ccc([N+](=O)[O-])cc2)c1[N+]#N	6.2 (≈ 20.6 µM)	3.1 (≈ 10.3 µM)	3.1 (≈ 10.3 µM)	6.2 (≈ 20.6 µM)	3.1 (≈ 10.3 µM)	> 100	3.1 (≈ 10.3 µM)	6.2 (≈ 20.6 µM)	100 (≈ 332 µM)	–
